In ChEMBL document CHEMBL2407023, “trans-Resveratrol in Gnetum gnemon protects against oxidative-stress-induced endothelial senescence” (J Nat Prod, 2013):
Calls of active or inactive are those of the source.

Columns and labels:
[1] = target: T1, NAD-dependent protein deacetylase sirtuin-1 (Homo sapiens) (UniProt Q96EB6); experiment: Induction of SIRT1-mediated NRF-1 expression in H2O2-induced HUVEC pretreated for 1 day followed by compound washout and H2O2-treatment measured after 10 days by RT-PCR analysis; type: cell-based
T1 sequence (whole entry): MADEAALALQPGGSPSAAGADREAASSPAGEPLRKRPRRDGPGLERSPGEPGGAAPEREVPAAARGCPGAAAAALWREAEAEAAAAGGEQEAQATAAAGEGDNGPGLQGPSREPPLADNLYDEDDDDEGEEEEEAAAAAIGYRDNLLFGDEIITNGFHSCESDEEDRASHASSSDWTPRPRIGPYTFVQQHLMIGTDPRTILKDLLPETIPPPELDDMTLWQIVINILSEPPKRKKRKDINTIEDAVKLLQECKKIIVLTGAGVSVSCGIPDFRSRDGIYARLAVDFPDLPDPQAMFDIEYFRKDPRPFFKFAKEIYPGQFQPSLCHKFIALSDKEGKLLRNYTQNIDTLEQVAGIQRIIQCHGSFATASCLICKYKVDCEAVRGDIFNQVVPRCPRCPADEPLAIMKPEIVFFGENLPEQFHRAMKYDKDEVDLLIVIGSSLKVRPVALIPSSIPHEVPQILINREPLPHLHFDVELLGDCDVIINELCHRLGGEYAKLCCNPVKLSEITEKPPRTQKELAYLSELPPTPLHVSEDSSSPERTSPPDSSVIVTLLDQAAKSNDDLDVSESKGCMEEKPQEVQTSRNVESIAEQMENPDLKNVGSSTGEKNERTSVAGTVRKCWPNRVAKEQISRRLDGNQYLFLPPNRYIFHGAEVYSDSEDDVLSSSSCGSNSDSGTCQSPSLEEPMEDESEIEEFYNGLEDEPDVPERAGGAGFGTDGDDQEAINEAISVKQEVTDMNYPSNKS
How it was run: (§1)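 HUVEC were treated with compound at 100 μmol/L and H2O2 as in the senescence protocol. Total RNA was DNase-treated, then reverse transcribed with random hexamers and oligo d(T). mRNA was quantified by SYBR green real-time PCR relative to β-actin. Primer quality was checked by dissociation curves, standard-curve slopes and no-RT reactions.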

[2] = target: T1, NAD-dependent protein deacetylase sirtuin-1 (Homo sapiens); experiment: Induction of SIRT1-mediated TFAM expression in H2O2-induced HUVEC pretreated for 1 day followed by compound washout and H2O2-treatment measured after 10 days by RT-PCR analysis; type: cell-based; how it was run: as §1
[3] = system: HUVEC; experiment: Induction of mitochondrial biogenesis in H2O2-induced HUVEC at 100 umol/L pretreated for 1 day followed by compound washout and H2O2-treatment measured after 10 days by MitoTracker Red staining-based assay; type: functional, cell-based; details: Homo sapiens
How it was run: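 HUVEC were grown in chamber slides to 80% confluence and treated with compound at 100 μmol/L plus H2O2. At 10 days after H2O2, cells were stained 15 min with 100 nM MitoTracker Red CMXRos in prewarmed medium. Nuclei were counterstained with DAPI and cells imaged by fluorescence microscopy.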

[4] = target: T1, NAD-dependent protein deacetylase sirtuin-1 (Homo sapiens); experiment: Activation of SIRT1 (unknown origin) by fluorescence assay
How it was run: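 HUVEC exposed to compounds at 100 μmol/L were assayed for SIRT1 activity with a fluorescent SIRT1 activity kit, following the manufacturer's protocol. NAD+ was the positive control. Comparison was against vehicle control, n = 3.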

[5] = system: HUVEC; experiment: Effect on eNOS expression in H2O2-induced HUVEC pretreated for 1 day followed by compound washout and H2O2-treatment measured after 10 days by immunoblotting analysis; type: functional, cell-based; details: Homo sapiens
How it was run: (§2)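 HUVEC at PDL 10−11 were pretreated 1 day with compound at 100 μmol/L in EGM-2 (vehicle 0.05% DMSO). Cells were washed and exposed to 100 μmol/L H2O2 for 1 h. They were then reseeded and cultured 10 days with compound. Lysates were made in Tris/NP40/SDS buffer with protease and phosphatase inhibitors and immunoblotted. β-actin was the loading reference, with ECL detection.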

[6] = system: HUVEC; experiment: Effect on PAI-1 expression in H2O2-induced HUVEC pretreated for 1 day followed by compound washout and H2O2-treatment measured after 10 days by immunoblotting analysis; type: functional, cell-based; details: Homo sapiens; how it was run: as §2
[7] = system: HUVEC; experiment: Effect on SIRT1 expression in H2O2-induced HUVEC pretreated for 1 day followed by compound washout and H2O2-treatment measured after 10 days by immunoblotting analysis; type: functional, cell-based; details: Homo sapiens; how it was run: as §2
[8] = system: HUVEC; experiment: Effect on p53 expression in H2O2-induced HUVEC pretreated for 1 day followed by compound washout and H2O2-treatment measured after 10 days by immunoblotting analysis; type: functional, cell-based; details: Homo sapiens; how it was run: as §2
[9] = system: HUVEC; experiment: Inhibition of H2O2-induced HUVEC senescence assessed as change in cellular morphology pretreated for 1 day followed by compound washout and H2O2-treatment measured after 10 days by hematoxylin staining-based assay; type: functional, cell-based; details: Homo sapiens
How it was run: (§3)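 HUVEC at PDL 10−11 were grown to 80% confluence and pretreated 1 day with compound at 100 μmol/L (vehicle 0.05% DMSO). After washing, they received 100 μmol/L H2O2 for 1 h and were reseeded at 1 × 10^6 per dish. Culture continued 10 days with compound. Fixed cells were scored for SA-βgal-positive proportion, with hematoxylin counterstain for morphology; n = 3.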

[10] = system: HUVEC; experiment: Inhibition of H2O2-induced HUVEC senescence pretreated for 1 day followed by compound washout and H2O2-treatment measured after 10 days by SA-beta galactosidase staining-based assay; type: functional, cell-based; details: Homo sapiens; how it was run: as §3

Oc1ccc(/C=C/c2cc(O)cc(O)c2)cc1
active: Activity [1] | Activity [2] | Activity [3] | Activity [4] | Activity [5] | Activity [6] | Activity [7] | Activity [8] | inhibition [9] | inhibition [10]
